Key:
Hepatitis C virus [1] = experiment: Antiviral activity against Hepatitis C virus genotype 1b Con 1 infected in human HuH7 cells at 20 nM after 72 hrs by luciferase assay in presence of 0.04 nM daclatasvir; format: functional, Hepacivirus hominis, Huh-7
In short: (§1)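 Stable Con1 GT1b bicistronic luciferase replicon in Huh-7 cells, 8000 cells/well. Test compound and a marketed DAA or clemizole added alone or together at varied concentrations, 0.5% DMSO final. 72 h at 37°C, then luciferase read with Bright-Glo. Inhibition expressed as % of untreated control, with cytotoxicity run in parallel. CI and DRI derived by the Chou–Talalay median-effect method.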

Hepatitis C virus [2] = experiment: Antiviral activity against Hepatitis C virus genotype 1b Con 1 infected in human HuH7 cells at 160 nM after 72 hrs by luciferase assay in presence of 0.04 nM daclatasvir; format: functional, Hepacivirus hominis, Huh-7; in short: as §1
Hepatitis C virus [3] = experiment: Antiviral activity against Hepatitis C virus genotype 1b Con 1 infected in human HuH7 cells at 2.5 nM after 72 hrs by luciferase assay in presence of 24 nM simeprevir; format: functional, Hepacivirus hominis, Huh-7; in short: as §1
Hepatitis C virus [4] = experiment: Antiviral activity against Hepatitis C virus genotype 1b Con 1 infected in human HuH7 cells at 5 nM after 72 hrs by luciferase assay in presence of 30 nM sofobuvir; format: functional, Hepacivirus hominis, Huh-7
In short: (§2)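 Huh-7 cells stably carrying a GT1b Con1 bicistronic luciferase replicon, seeded at 8000 cells/well. The test compound and the partner DAA are dosed orthogonally at various concentrations, final 0.5% DMSO, then incubated 72 h at 37°C. Bright-Glo luciferase read-out gives replicon inhibition as % of untreated control. Cytotoxicity is checked in parallel by CellTiter-Fluor. CI and DRI are derived by the Chou–Talalay median-effect method.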

Hepatitis C virus [5] = experiment: Antiviral activity against Hepatitis C virus genotype 1b Con 1 infected in human HuH7 cells at 40 nM after 72 hrs by luciferase assay in presence of 0.08 nM daclatasvir; format: functional, Hepacivirus hominis, Huh-7; in short: as §2
Hepatitis C virus [6] = experiment: Antiviral activity against Hepatitis C virus genotype 1b Con 1 infected in human HuH7 cells at 10 nM after 72 hrs by luciferase assay in presence of 6 nM simeprevir; format: functional, Hepacivirus hominis, Huh-7; in short: as §1
Hepatitis C virus [7] = experiment: Antiviral activity against Hepatitis C virus genotype 1b Con 1 infected in human HuH7 cells at 2.5 nM after 72 hrs by luciferase assay in presence of 5 uM clemizole; format: functional, Hepacivirus hominis, Huh-7; in short: as §1
Hepatitis C virus [8] = experiment: Antiviral activity against Hepatitis C virus genotype 1b Con 1 infected in human HuH7 cells at 5 nM after 72 hrs by luciferase assay in presence of 15 uM clemizole; format: functional, Hepacivirus hominis, Huh-7; in short: as §2
Hepatitis C virus [9] = experiment: Antiviral activity against Hepatitis C virus genotype 1b Con 1 infected in human HuH7 cells at 2.5 nM after 72 hrs by luciferase assay in presence of 12.5 uM clemizole; format: functional, Hepacivirus hominis, Huh-7; in short: as §1
Hepatitis C virus [10] = experiment: Antiviral activity against Hepatitis C virus genotype 1b Con 1 infected in human HuH7 cells at 40 nM after 72 hrs by luciferase assay in presence of 0.16 nM daclatasvir; format: functional, Hepacivirus hominis, Huh-7; in short: as §2
Hepatitis C virus [11] = experiment: Antiviral activity against Hepatitis C virus genotype 1b harboring A156T NS3/4A mutation transfected in human HuH7 cells after 72 hrs by luciferase assay; format: functional, cell-based, Hepacivirus hominis; conditions: Huh-7, 72 h
In short: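 Huh-7 cells were transiently electroporated with genotype 1b replicon RNA carrying the specified mutation and plated at 10000 cells/well. Compounds were added at 0.5% DMSO final for 72 h at 37°C. Read-out was Bright-Glo luciferase. EC50 is the mean of two independent runs within 2-fold of each other. A reference drug EC50 was measured alongside each mutant replicon to validate it.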

Hepatitis C virus [12] = experiment: Antiviral activity against Hepatitis C virus genotype 1b Con 1 infected in human HuH7 cells at 20 nM after 72 hrs by luciferase assay in presence of 3 nM simeprevir; format: functional, Hepacivirus hominis, Huh-7; in short: as §2
Hepatitis C virus [13] = experiment: Antiviral activity against Hepatitis C virus genotype 1b Con 1 infected in human HuH7 cells at 10 nM after 72 hrs by luciferase assay in presence of 7.5 uM clemizole; format: functional, Hepacivirus hominis, Huh-7; in short: as §1
Hepatitis C virus [14] = experiment: Antiviral activity against Hepatitis C virus genotype 1b Con 1 infected in human HuH7 cells at 5 nM after 72 hrs by luciferase assay in presence of 240 nM sofobuvir; format: functional, Hepacivirus hominis, Huh-7; in short: as §2
Hepatitis C virus [15] = experiment: Antiviral activity against Hepatitis C virus genotype 1b Con 1 infected in human HuH7 cells at 5 nM after 72 hrs by luciferase assay in presence of 120 nM sofobuvir; format: functional, Hepacivirus hominis, Huh-7; in short: as §2
Hepatitis C virus [16] = experiment: Antiviral activity against Hepatitis C virus genotype 1b Con 1 infected in human HuH7 cells at 2.5 nM after 72 hrs by luciferase assay in presence of 0.04 nM daclatasvir; format: functional, Hepacivirus hominis, Huh-7; in short: as §1
Hepatitis C virus [17] = experiment: Antiviral activity against Hepatitis C virus genotype 1b Con 1 infected in human HuH7 cells at 5 nM after 72 hrs by luciferase assay in presence of 24 nM simeprevir; format: functional, Hepacivirus hominis, Huh-7; in short: as §2
Hepatitis C virus [18] = experiment: Antiviral activity against Hepatitis C virus genotype 1b Con 1 infected in human HuH7 cells at 10 nM after 72 hrs by luciferase assay in presence of 0.02 nM daclatasvir; format: functional, Hepacivirus hominis, Huh-7; in short: as §1
Hepatitis C virus [19] = experiment: Antiviral activity against Hepatitis C virus genotype 1b Con 1 infected in human HuH7 cells at 20 nM after 72 hrs by luciferase assay in presence of 15 uM clemizole; format: functional, Hepacivirus hominis, Huh-7; in short: as §2
Hepatitis C virus [20] = experiment: Antiviral activity against Hepatitis C virus genotype 1b Con 1 infected in human HuH7 cells at 2.5 nM after 72 hrs by luciferase assay in presence of 7.5 uM clemizole; format: functional, Hepacivirus hominis, Huh-7; in short: as §1
Hepatitis C virus [21] = experiment: Antiviral activity against Hepatitis C virus genotype 1b Con 1 infected in human HuH7 cells at 80 nM after 72 hrs by luciferase assay in presence of 10 uM clemizole; format: functional, Hepacivirus hominis, Huh-7; in short: as §2
Hepatitis C virus [22] = experiment: Antiviral activity against Hepatitis C virus genotype 1b Con 1 infected in human HuH7 cells at 80 nM after 72 hrs by luciferase assay in presence of 20 uM clemizole; format: functional, Hepacivirus hominis, Huh-7; in short: as §2
Hepatitis C virus [23] = experiment: Antiviral activity against Hepatitis C virus genotype 1b Con 1 infected in human HuH7 cells at 160 nM after 72 hrs by luciferase assay in presence of 0.16 nM daclatasvir; format: functional, Hepacivirus hominis, Huh-7; in short: as §1
Hepatitis C virus [24] = experiment: Antiviral activity against Hepatitis C virus genotype 1b Con 1 infected in human HuH7 cells at 80 nM after 72 hrs by luciferase assay in presence of 17.5 uM clemizole; format: functional, Hepacivirus hominis, Huh-7; in short: as §2
Hepatitis C virus [25] = experiment: Antiviral activity against Hepatitis C virus genotype 1b Con 1 infected in human HuH7 cells at 5 nM after 72 hrs by luciferase assay in presence of 60 nM sofobuvir; format: functional, Hepacivirus hominis, Huh-7; in short: as §2
Hepatitis C virus [26] = experiment: Antiviral activity against Hepatitis C virus genotype 1b Con 1 infected in human HuH7 cells at 160 nM after 72 hrs by luciferase assay in presence of 12 nM simeprevir; format: functional, Hepacivirus hominis, Huh-7; in short: as §1
Hepatitis C virus [27] = experiment: Antiviral activity against Hepatitis C virus genotype 1b Con 1 infected in human HuH7 cells at 80 nM after 72 hrs by luciferase assay in presence of 24 nM simeprevir; format: functional, Hepacivirus hominis, Huh-7; in short: as §2
Hepatitis C virus [28] = experiment: Antiviral activity against Hepatitis C virus genotype 1b Con 1 infected in human HuH7 cells at 40 nM after 72 hrs by luciferase assay in presence of 60 nM sofobuvir; format: functional, Hepacivirus hominis, Huh-7; in short: as §2
Hepatitis C virus [29] = experiment: Antiviral activity against Hepatitis C virus genotype 1b Con 1 infected in human HuH7 cells at 10 nM after 72 hrs by luciferase assay in presence of 120 nM sofobuvir; format: functional, Hepacivirus hominis, Huh-7; in short: as §1
Hepatitis C virus [30] = experiment: Antiviral activity against Hepatitis C virus genotype 1b Con 1 infected in human HuH7 cells at 160 nM after 72 hrs by luciferase assay in presence of 0.02 nM daclatasvir; format: functional, Hepacivirus hominis, Huh-7; in short: as §1

O=C(c1nc2scc(C3CC3)n2c1Cl)N1CCN(C2CCCC2)C(=O)C1
CI (Hepatitis C virus [1]): 0.69 | CI (Hepatitis C virus [2]): 0.42 | CI (Hepatitis C virus [3]): 1.31 | CI (Hepatitis C virus [4]): 0.77 | CI (Hepatitis C virus [5]): 0.53 | CI (Hepatitis C virus [6]): 0.54 | CI (Hepatitis C virus [7]): 1.22 | CI (Hepatitis C virus [8]): 0.99 | CI (Hepatitis C virus [9]): 1.07 | CI (Hepatitis C virus [10]): 0.64 | EC50 (Hepatitis C virus [11]): 4 nM | CI (Hepatitis C virus [12]): 0.94 | CI (Hepatitis C virus [13]): 0.54 | CI (Hepatitis C virus [14]): 0.74 | CI (Hepatitis C virus [15]): 0.82 | CI (Hepatitis C virus [16]): 0.89 | CI (Hepatitis C virus [17]): 1.31 | CI (Hepatitis C virus [18]): 1.14 | CI (Hepatitis C virus [19]): 0.79 | CI (Hepatitis C virus [20]): 0.72 | CI (Hepatitis C virus [21]): 0.82 | CI (Hepatitis C virus [22]): 1.41 | CI (Hepatitis C virus [23]): 0.65 | CI (Hepatitis C virus [24]): 1.11 | CI (Hepatitis C virus [25]): 0.85 | CI (Hepatitis C virus [26]): 0.47 | CI (Hepatitis C virus [27]): 0.87 | CI (Hepatitis C virus [28]): 0.67 | CI (Hepatitis C virus [29]): 0.7 | CI (Hepatitis C virus [30]): 0.5
